ChEMBL document CHEMBL1140861, “Short antisense oligonucleotides with novel 2'-4' conformationaly restricted nucleoside analogues show improved potency without increased toxicity in animals” (J Med Chem, 2009)
Blank lines part the entries; values can stand above or below the molecule they belong to. Activity calls are given as the source filed them. The calls are words filed in the database; no cut-off is given here.

Tests used:
Mus musculus [1] = assay: Reduction of PTEN mRNA level in ip dosed BALB/c mouse liver after 72 hrs; type: functional
Mus musculus [2] = assay: Reduction of PTEN mRNA level in BALB/c mouse liver at 32 mg/kg, ip after 72 hrs; type: functional, organism-based; set-up: dose 32 mg/kg
Outline: (§1)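 Balb/c mice, 6 weeks old, n = 4 per dose group, single ip doses of 32, 66 or 100 mg/kg; killed 72 h after administration; serum ALT and liver PTEN mRNA quantified after sacrifice; errors as sd.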

Mus musculus [3] = assay: Hepatotoxicity in ip dosed BALB/c mouse assessed as increase in liver ALT level at 5 to 10 times of ED50 after 72 hrs; type: toxicity, organism-based; settings: in vivo
Mus musculus [4] = assay: Reduction of PTEN mRNA level in BALB/c mouse liver at 60 mg/kg, ip after 72 hrs; type: functional, organism-based; set-up: dose 60 mg/kg
Mus musculus [5] = assay: Reduction of PTEN mRNA level in BALB/c mouse liver at 37 mg/kg, ip after 72 hrs; type: functional, organism-based; set-up: dose 37 mg/kg
Mus musculus [6] = species on record: Mus musculus; assay: Binding affinity to mouse PTEN mRNA assessed as melting temperature
Outline: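 Tm of ASO–RNA duplex, i.e. melting temperature of the ASO hybridised to its complementary RNA.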

Mus musculus [7] = assay: Reduction of PTEN level in ip dosed BALB/c mouse liver at 37 mg/kg by Western blot analysis; type: functional, organism-based; set-up: dose 37 mg/kg
Mus musculus [8] = assay: Reduction of PTEN mRNA level in BALB/c mouse liver at 100 mg/kg, ip after 72 hrs; type: functional; outline: as §1
Mus musculus [9] = assay: Hepatotoxicity in BALB/c mouse assessed as increase in liver ALT level at 32 mg/kg, ip after 72 hrs; type: toxicity, organism-based; set-up: dose 32 mg/kg, route intraperitoneal; settings: in vivo; outline: as §1
Mus musculus [10] = assay: Hepatotoxicity in BALB/c mouse assessed as increase in liver ALT level at 100 mg/kg, ip after 72 hrs; type: toxicity, organism-based; set-up: dose 100 mg/kg, route intraperitoneal; settings: in vivo; outline: as §1
bEND = assay: Reduction in mouse PTEN mRNA level expressed in mouse bEND cells; type: functional, cell-based
Outline: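 bEND mouse brain endothelial cells transfected with ASO using lipofectin; PTEN mRNA reduction measured over a dose range; IC50 taken from dose-response curves.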

Mus musculus [11] = assay: Hepatotoxicity in BALB/c mouse assessed as increase in liver ALT level at 66 mg/kg, ip after 72 hrs; type: toxicity, organism-based; set-up: dose 66 mg/kg, route intraperitoneal; settings: in vivo; outline: as §1
Mus musculus [12] = assay: Reduction of PTEN mRNA level in ip dosed BALB/c mouse liver administered twice a week for 3 weeks measured after 72 hrs of last dose; type: functional
Outline: (§2)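 Male Balb/c mice, 6 weeks old, dosed ip twice weekly for 3 weeks at 0.5, 1.5, 4.7 and 15 mg/kg (two ASOs) or 0.7, 2.3, 7.2 and 23 mg/kg (MOE control); sacrificed 72 h after last dose; ALT, liver PTEN mRNA, liver and spleen weights and body weight gain assessed; ED50 derived; errors as sd.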

Mus musculus [13] = assay: Metabolic stability in BALB/c mouse liver assessed as antisense oligonucleotide level at 18 mg/kg; type: ADME, organism-based; set-up: dose 18 mg/kg; settings: in vivo
Mus musculus [14] = assay: Reduction of PTEN mRNA level in BALB/c mouse liver at 66 mg/kg, ip after 72 hrs; type: functional, organism-based; set-up: dose 66 mg/kg; outline: as §1
Mus musculus [15] = assay: Hepatotoxicity in BALB/c mouse assessed as increase in liver ALT level at 60 mg/kg, ip after 72 hrs; type: toxicity, organism-based; set-up: dose 60 mg/kg, route intraperitoneal; settings: in vivo
Mus musculus [16] = assay: Hepatotoxicity in BALB/c mouse assessed as increase in liver ALT level at 4.7 mg/kg, ip administered twice a week for 3 weeks measured after 72 hrs of last dose; type: toxicity, organism-based; set-up: dose 4.7 mg/kg, route intraperitoneal; settings: in vivo; outline: as §2
Mus musculus [17] = assay: Hepatotoxicity in BALB/c mouse assessed as increase in liver ALT level at 7.2 mg/kg, ip administered twice a week for 3 weeks measured after 72 hrs of last dose; type: toxicity, organism-based; set-up: dose 7.2 mg/kg, route intraperitoneal; settings: in vivo; outline: as §2
Mus musculus [18] = assay: Hepatotoxicity in BALB/c mouse assessed as increase in liver ALT level at 15 mg/kg, ip administered twice a week for 3 weeks measured after 72 hrs of last dose; type: toxicity, organism-based; set-up: dose 15 mg/kg, route intraperitoneal; settings: in vivo; outline: as §2
Mus musculus [19] = assay: Hepatotoxicity in BALB/c mouse assessed as increase in liver ALT level at 0.7 mg/kg, ip administered twice a week for 3 weeks measured after 72 hrs of last dose; type: toxicity, organism-based; set-up: dose 0.7 mg/kg, route intraperitoneal; settings: in vivo; outline: as §2
Mus musculus [20] = assay: Toxicity in BALB/c mouse assessed as reduction in body weight at 0.5 mg/kg, ip administered twice a week for 3 weeks measured after 72 hrs of last dose; type: organism-based; set-up: dose 0.5 mg/kg, route intraperitoneal; settings: in vivo; outline: as §2
Mus musculus [21] = assay: Hepatotoxicity in BALB/c mouse assessed as increase in liver ALT level at 0.5 mg/kg, ip administered twice a week for 3 weeks measured after 72 hrs of last dose; type: toxicity, organism-based; set-up: dose 0.5 mg/kg, route intraperitoneal; settings: in vivo; outline: as §2
Mus musculus [22] = assay: Hepatotoxicity in BALB/c mouse assessed as increase in liver ALT level at 23 mg/kg, ip administered twice a week for 3 weeks measured after 72 hrs of last dose; type: toxicity, organism-based; set-up: dose 23 mg/kg, route intraperitoneal; settings: in vivo; outline: as §2
Mus musculus [23] = assay: Toxicity in BALB/c mouse assessed as reduction in body weight at 1.5 mg/kg, ip administered twice a week for 3 weeks measured after 72 hrs of last dose; type: organism-based; set-up: dose 1.5 mg/kg, route intraperitoneal; settings: in vivo; outline: as §2
Mus musculus [24] = assay: Toxicity in BALB/c mouse assessed as reduction in body weight at 15 mg/kg, ip administered twice a week for 3 weeks measured after 72 hrs of last dose; type: organism-based; set-up: dose 15 mg/kg, route intraperitoneal; settings: in vivo; outline: as §2
Mus musculus [25] = assay: Toxicity in BALB/c mouse assessed as reduction in body weight at 4.7 mg/kg, ip administered twice a week for 3 weeks measured after 72 hrs of last dose; type: organism-based; set-up: dose 4.7 mg/kg, route intraperitoneal; settings: in vivo; outline: as §2
Mus musculus [26] = assay: Hepatotoxicity in BALB/c mouse assessed as increase in liver ALT level at 2.3 mg/kg, ip administered twice a week for 3 weeks measured after 72 hrs of last dose; type: toxicity, organism-based; set-up: dose 2.3 mg/kg, route intraperitoneal; settings: in vivo; outline: as §2
Mus musculus [27] = assay: Hepatotoxicity in BALB/c mouse assessed as increase in liver ALT level at 1.5 mg/kg, ip administered twice a week for 3 weeks measured after 72 hrs of last dose; type: toxicity, organism-based; set-up: dose 1.5 mg/kg, route intraperitoneal; settings: in vivo; outline: as §2

Tm (Mus musculus [6]): 60.6 °C | IC50 (bEND): 4.9 nM | Stability (Mus musculus [13]): 25 µg/g
Compound: Cc1cn([C@@H]2O[C@@]3(COP(O)(=S)O[C@H]4[C@H]5OC[C@]4(COP(O)(=S)O[C@H]4C[C@H](n6cc(C)c(=O)[nH]c6=O)O[C@@H]4COP(O)(=S)O[C@H]4[C@@H](O)[C@H](n6cnc7c6N=CNC7N)O[C@@H]4COP(O)(=S)O[C@H]4[C@@H](O)[C@H](n6cnc7c(=O)[nH]c(N)nc76)O[C@@H]4COP(O)(=S)O[C@H]4[C@@H](O)[C@H](n6ccc(N)nc6=O)O[C@@H]4COP(O)(=S)O[C@H]4[C@@H](O)[C@H](n6cnc7c(N)ncnc76)O[C@@H]4COP(O)(=S)O[C@H]4[C@@H](O)[C@H](n6ccc(N)nc6=O)O[C@@H]4COP(O)(=S)O[C@H]4[C@@H](O)[C@H](n6cc(C)c(=O)[nH]c6=O)O[C@@H]4COP(O)(=S)O[C@H]4[C@@H](O)[C@H](n6cnc7c(=O)[nH]c(N)nc76)O[C@@H]4COP(O)(=S)O[C@H]4[C@@H](O)[C@H](n6cnc7c(=O)[nH]c(N)nc76)O[C@@H]4COP(O)(=S)O[C@H]4[C@@H](O)[C@H](n6ccc(N)nc6=O)O[C@@H]4COP(O)(=S)O[C@H]4[C@H]6OC[C@]4(COP(O)(=S)O[C@H]4[C@H]7OC[C@]4(CO)O[C@H]7n4cc(C)c(=O)[nH]c4=O)O[C@H]6n4cc(C)c(N)nc4=O)O[C@H]5n4cc(C)c(=O)[nH]c4=O)CO[C@@H]2[C@@H]3O)c(=O)nc1N (stereo partly specified)
ED50 (Mus musculus [1]): 6 mg/kg | Activity (Mus musculus [2]): Active | Activity (Mus musculus [3]): Toxic | Activity (Mus musculus [4]): Active | Activity (Mus musculus [5]): Active | Activity (Mus musculus [7]): Active | Activity (Mus musculus [8]): Active | Activity (Mus musculus [9]): Non-toxic | Activity (Mus musculus [10]): Toxic | Activity (Mus musculus [11]): Toxic | ED50 (Mus musculus [12]): 2.1 mg/kg | Activity (Mus musculus [14]): Active | Activity (Mus musculus [15]): Non-toxic

Tm (Mus musculus [6]): 67.9 °C | IC50 (bEND): 6.2 nM
Compound: COCCO[C@@H]1[C@H](O)[C@@H](COP(O)(=S)O[C@H]2[C@@H](OCCOC)[C@H](n3cc(C)c(=O)[nH]c3=O)O[C@@H]2COP(O)(=S)O[C@H]2[C@@H](OCCOC)[C@H](n3cnc4c(=O)[nH]c(N)nc43)O[C@@H]2COP(O)(=S)O[C@H]2[C@@H](OCCOC)[C@H](n3cc(C)c(N)nc3=O)O[C@@H]2COP(O)(=S)O[C@H]2[C@@H](OCCOC)[C@H](n3cc(C)c(=O)[nH]c3=O)O[C@@H]2COP(O)(=S)O[C@H]2[C@@H](O)[C@H](n3cnc4c(N)ncnc43)O[C@@H]2COP(O)(=S)O[C@H]2[C@@H](O)[C@H](n3cnc4c(=O)[nH]c(N)nc43)O[C@@H]2COP(O)(=S)O[C@H]2[C@@H](O)[C@H](n3cc(C)c(N)nc3=O)O[C@@H]2COP(O)(=S)O[C@H]2[C@@H](O)[C@H](n3cc(C)c(N)nc3=O)O[C@@H]2COP(O)(=S)O[C@H]2C[C@H](n3cc(C)c(=O)[nH]c3=O)O[C@@H]2COP(O)(=S)O[C@H]2[C@@H](O)[C@H](n3cc(C)c(N)nc3=O)O[C@@H]2COP(O)(=S)O[C@H]2C[C@H](n3cc(C)c(=O)[nH]c3=O)O[C@@H]2COP(O)(=S)O[C@H]2[C@@H](O)[C@H](n3cnc4c(=O)[nH]c(N)nc43)O[C@@H]2COP(O)(=S)O[C@H]2[C@@H](O)[C@H](n3cnc4c(=O)[nH]c(N)nc43)O[C@@H]2COP(O)(=S)O[C@H]2[C@@H](O)[C@H](n3cnc4c(N)ncnc43)O[C@@H]2COP(O)(=S)O[C@H]2[C@@H](OCCOC)[C@H](n3cc(C)c(=O)[nH]c3=O)O[C@@H]2COP(O)(=S)O[C@H]2[C@@H](OCCOC)[C@H](n3cc(C)c(=O)[nH]c3=O)O[C@@H]2COP(O)(=S)O[C@H]2[C@@H](OCCOC)[C@H](n3cc(C)c(=O)[nH]c3=O)O[C@@H]2COP(O)(=S)O[C@H]2[C@@H](OCCOC)[C@H](n3cnc4c(=O)[nH]c(N)nc43)O[C@@H]2COP(O)(=S)O[C@H]2[C@@H](OCCOC)[C@H](n3cnc4c(N)ncnc43)O[C@@H]2CO)O[C@H]1n1cc(C)c(N)nc1=O (stereo partly specified)
ED50 (Mus musculus [1]): 36 mg/kg | Activity (Mus musculus [4]): Active | Activity (Mus musculus [5]): Active | Activity (Mus musculus [16]): Non-toxic | Activity (Mus musculus [7]): Active | Activity (Mus musculus [17]): Non-toxic | Activity (Mus musculus [18]): Non-toxic | Activity (Mus musculus [19]): Non-toxic | Activity (Mus musculus [20]): Non-toxic | Activity (Mus musculus [21]): Non-toxic | Activity (Mus musculus [22]): Non-toxic | ED50 (Mus musculus [12]): 9.5 mg/kg | Activity (Mus musculus [23]): Non-toxic | Activity (Mus musculus [24]): Non-toxic | Activity (Mus musculus [25]): Non-toxic | Activity (Mus musculus [26]): Non-toxic | Activity (Mus musculus [27]): Non-toxic | Activity (Mus musculus [15]): Non-toxic
